Experimental findings from publication PMC6528680 (Journal of natural products, 2019) are described below.

The target of data set [1] is T1, rh-HPSE (Homo sapiens, UniProt Q9Y251).
T1 sequence (Q9Y251 158-543 limits assumed): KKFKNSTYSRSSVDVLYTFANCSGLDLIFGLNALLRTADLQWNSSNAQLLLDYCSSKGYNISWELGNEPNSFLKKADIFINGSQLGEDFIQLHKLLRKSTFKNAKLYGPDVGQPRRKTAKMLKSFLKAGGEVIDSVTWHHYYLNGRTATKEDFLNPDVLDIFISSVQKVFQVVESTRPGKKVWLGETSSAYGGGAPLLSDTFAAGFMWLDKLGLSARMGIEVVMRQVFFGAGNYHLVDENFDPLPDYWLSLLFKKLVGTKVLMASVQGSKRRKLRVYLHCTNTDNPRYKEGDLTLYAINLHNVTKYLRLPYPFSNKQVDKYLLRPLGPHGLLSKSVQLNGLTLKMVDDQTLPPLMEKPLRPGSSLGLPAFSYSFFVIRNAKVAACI
T1 sequence (Q9Y251 36-109 limits assumed): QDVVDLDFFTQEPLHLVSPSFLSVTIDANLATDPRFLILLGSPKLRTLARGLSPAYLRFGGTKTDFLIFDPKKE
The experiment in a line: Deconjugation of curcumin-glucuronide by recombinant enzyme. The class given is biochemical. The conditions noted are these: 5 μg/mL (100 nM) enzyme, 459 nM substrate, 24 h, 37°C, pH 5. Put shortly:
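Recombinant human enzyme was incubated with synthesized glucuronide substrate in an enzyme-optimized pH 5 buffer for 24 h at 37°C. Activity was taken from quantitation of the remaining glucuronide substrate and the released aglycone product. n=3–6 per group.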

For data set [2], the target named is T2, GUSB (Mus musculus, UniProt P12265).
T2 sequence (P12265 23-648): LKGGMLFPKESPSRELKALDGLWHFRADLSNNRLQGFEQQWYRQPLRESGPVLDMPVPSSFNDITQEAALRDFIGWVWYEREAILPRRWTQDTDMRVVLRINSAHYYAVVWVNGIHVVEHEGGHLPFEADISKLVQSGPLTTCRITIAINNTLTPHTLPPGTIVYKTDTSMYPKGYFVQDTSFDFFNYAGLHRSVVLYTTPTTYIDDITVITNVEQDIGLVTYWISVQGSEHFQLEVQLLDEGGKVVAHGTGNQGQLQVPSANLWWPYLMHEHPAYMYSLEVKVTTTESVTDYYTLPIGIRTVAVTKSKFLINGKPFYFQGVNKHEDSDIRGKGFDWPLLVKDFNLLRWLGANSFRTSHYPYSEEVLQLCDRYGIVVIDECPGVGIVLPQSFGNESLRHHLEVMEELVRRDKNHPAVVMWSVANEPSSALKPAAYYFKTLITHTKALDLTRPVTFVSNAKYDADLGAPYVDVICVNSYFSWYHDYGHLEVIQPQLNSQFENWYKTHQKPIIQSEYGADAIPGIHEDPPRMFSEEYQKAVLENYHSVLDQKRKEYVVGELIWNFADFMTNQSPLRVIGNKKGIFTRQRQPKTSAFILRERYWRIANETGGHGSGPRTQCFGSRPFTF
Type of data set: biochemical, C57BL/6J mice. The conditions noted are these: 0.5 μM curcumin-glucuronide added ex vivo, sodium acetate buffer 50 mM pH 5, 2 h.

The format of data set [3] is in vivo, mice (C57BL/6J, C3H/HeJ). To be noted: mouse, po, 500 mg/kg. Put shortly: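 Oral gavage of 500 mg/kg in DMSO to C57BL/6J and C3H/HeJ mice (n=3–4/group), with sampling at 30 min under isoflurane. Marrow pellets were suspended in 50 mM sodium acetate pH 5 for 2 h on ice and centrifuged. Serum was acidified to pH 5 with HCl before HLB extraction and LC/MS. Marrow concentrations were corrected to pellet volume, assuming density 1.06 g/ml. Mean ± SEM.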

Data set [4] deals with T2, GUSB. The class given is biochemical, C57BL/6NJ mice. To be noted: 10 μM added in vitro, 2 h, 37°C, physiologic pH.
The format of data set [5] is in vivo, mice (C57BL/6J, C3H/HeJ, mps/mps). The conditions noted are these: for concentration at 20 min: mouse, ip, 100 mg/kg. Put shortly: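 Test compound dosed IP at 100 mg/kg in DMSO to 15-week female BL/6J, female HeJ and male mps/mps mice (n=3–5/group). Blood and marrow were taken under isoflurane at 20 min. Marrow pellets were resuspended in 50 mM sodium acetate pH 5 and held 2 h on ice, then supernatants were kept. Serum was acidified to pH 5, and aglycone and glucuronide were measured by HLB solid-phase extraction and LC/MS. Mean ± SEM.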

For data set [6], the system named is RANKL-stimulated osteoclast formation in RAW 264.7 cells. The experiment in a line: RANKL-stimulated osteoclastogenesis assay. To be noted: even at 10-fold higher doses than the curcumin IC50. The class given is cell-based, murine. Put shortly:
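RAW 264.7 cells were seeded at 5×10^3/well in DMEM with 10% FBS and 1% pen/strep and left to adhere overnight at 37°C, 5% CO2. They were pretreated 4 h with the test compound, then stimulated with recombinant mouse RANKL (50 ng/mL final) for 72 h at 37°C. TRAP-positive multinucleated osteoclasts were counted. n=4/group, mean ± SEM.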

Read-outs that look alike come from different tables or passages of the source.

For `COc1cc(/C=C/C(=O)CC(=O)/C=C/c2ccc(O[C@@H]3O[C@H](C(=O)O)[C@@H](O)[C@H](O)[C@H]3O)c(OC)c2)ccc1O` [curcumin-glucuronide], the “Ability of HPSE to deconjugate curcumin glucuronide” value in data set [1] was “only GUSB and KL were able to deconjugate”. Besides, the “Deconjugation by soluble GUSB activity in cell-free marrow fractions” value in data set [2] was “sufficient to deconjugate”. Also, the concentration at 30 min in data set [3] (C57BL/6J, bone marrow suspension) was found to be 0.36 µM; in data set [3] (C57BL/6J, serum) it was 82.7 µM; in data set [3] (male, C3H/HeJ, bone marrow suspension) it was 1.19 µM; in data set [3] (male, C3H/HeJ, serum) it was 80 µM. Also, the “Deconjugation in conditioned media from bone marrow cells” value in data set [4] is on record as “forming detectable aglycone curcumin”. In addition, the concentration at 20 min in data set [5] (female, C3H/HeJ, bone marrow suspension) was found to be 2.7 µM; in data set [5] (female, C3H/HeJ, serum) it was 92.1 µM; in data set [5] (female, C57BL/6J, bone marrow suspension), 1.3 µM; in data set [5] (female, C57BL/6J, serum), 92.7 µM; in data set [5] (male, mps/mps, serum) it was 151 µM. The “Increase of bone marrow curcumin-glucuronide concentrations vs BL/6J” value in data set [5] (mps/mps mice, IP curcumin) was found to be 4 fold. For the same compound, the “Effect on RANKL-stimulated osteoclast formation” value in data set [6] was “without effect”.
